Assay outcomes (PubChem BioAssay)
Measles CPE: compounds protecting cells from measles virus cytopathic effect, primary screen, measles RdRp inhibitor project, single point, MLSMR library, absorbance. Measles virus-infected cells, CPE protection. protection (pct of control), % at 4 µM. 1.5% of 140,000 active; in the data active means protection mostly above about 24%, no sharp cut-off; inactive means mostly below about 26%
Rad51 HR inh: human RAD51 strand exchange inhibitors, primary screen, biochemical, fluorescence. DNA repair protein RAD51 homolog 1 (Homo sapiens), Q06609. hRad51 DNA strand exchange, fluorescence dequenching. inhibition, % at 10 µM. 0.085% of 200,000 active;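 active means inhibition above 40% at the single screening dose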;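 further: 0% = DMSO control wells and 100% = blanks with heterologous ssDNA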
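material = hRad51 filaments on single-stranded DNA | reagent = Donor/quencher-labelled 47-bp dsDNA substrate | compound = 10 µM final, single point | schedule = strand-exchange reaction 15 min at room temperature | measured by = fluorescein emission 520 nm, excitation 485 nm | read-out basis = % inhibition versus plate control and blank means | benchmarks = plate controls and plate blanks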
NPY1 pot ag: NPY-Y1 receptor potentiators or agonists, primary screen, cell-based; activation, % at 3.6 µM; AID 1304, 2008; NPY-Y1 expressing cells, potentiator/agonist activation; 0.37% of 220,000 active; Neuropeptide Y receptor type 1 (Homo sapiens), P25929; in the data active means activation above about 33%, passing the limit was not always enough;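 further: cells stimulated with NPY at EC10 then isoproterenol at EC100; 0% = low agonist plus stimulus and 100% = saturating agonist plus stimulus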
Target sequence (P25929 whole entry, looked up): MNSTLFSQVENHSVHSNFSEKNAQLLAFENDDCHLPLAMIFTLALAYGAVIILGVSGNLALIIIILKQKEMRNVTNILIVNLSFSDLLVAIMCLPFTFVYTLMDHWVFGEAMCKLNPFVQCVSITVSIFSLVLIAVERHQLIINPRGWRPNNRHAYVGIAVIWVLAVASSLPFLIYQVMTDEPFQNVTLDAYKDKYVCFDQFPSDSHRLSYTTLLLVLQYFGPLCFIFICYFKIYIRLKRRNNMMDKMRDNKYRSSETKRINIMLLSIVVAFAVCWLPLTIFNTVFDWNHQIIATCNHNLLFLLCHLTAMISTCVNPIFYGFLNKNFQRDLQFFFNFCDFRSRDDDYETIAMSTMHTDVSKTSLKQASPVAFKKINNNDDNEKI
NPY-Y2 antag: NPY-Y2 receptor antagonists, primary screen, cell-based | AID 793, 2007 | inhibition, % at 2.7 µM | NPY-Y2 expressing cells, antagonist mode | 0.99% of 140,000 active; in the data active means inhibition above about 17%;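 further: 0% = vehicle with agonist challenge and 100% = reference antagonist with challenge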
NPY Y1 blocker: NPY-Y1 receptor antagonists, primary screen, cell-based; inhibition, % at 3.6 µM; AID 1040, 2008; 1% of 200,000 active; HEK293-CNG Y1 cells, membrane potential fluorescence; NPY at EC95, then isoproterenol;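 active means inhibition above the campaign mean inhibition of all tested compounds plus 3 SD, cut at about 20% in these data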;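 further: 0% = DMSO wells given NPY plus isoproterenol and 100% = isoproterenol alone without NPY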
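material = HEK293 cells with Y1 receptor plus CNG channel | also added = NPY 25 nM then isoproterenol 1 µM plus Ro 20-1724 25 µM | schedule = dye 3 h, compound 60 min room temperature, stimulation 45 min | measured by = membrane potential fluorescence | benchmarks = high control isoproterenol alone, low control NPY with isoproterenol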
NPY2 pot ag: NPY-Y2 potentiators or agonists, primary screen, cell-based | Neuropeptide Y receptor type 2 (Homo sapiens), P49146 | 0.45% of 220,000 active | cells expressing NPY-Y2, potentiator/agonist read-out | activation, % at 3.6 µM | AID 1359, 2008; in the data active means activation above about 27%;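 further: cells stimulated with NPY near EC25 plus isoproterenol at EC100; 0% = vehicle plus submaximal agonist and 100% = vehicle plus saturating agonist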
Active calls of the source: *; / = no result shown. The list is not random: actives were taken first. Their share in the collection is about 2.8%.

SMILES | Measles CPE | Rad51 HR inh | NPY1 pot ag | NPY-Y2 antag | NPY Y1 blocker | NPY2 pot ag
CC(=O)NC(C)C(=O)OCC(=O)c1ccc(-c2ccccc2)cc1 (centres undefined) | / | -12 | -9 | / | 1 | -3
COc1ccc(C2C(C(=O)OC(C)C)=C(C)N=c3s/c(=C\c4cccs4)c(=O)n32)cc1 (centres undefined) | 45* | 2 | 21 | 0 | 4 | 2
COc1cccc(C(=O)Nc2ccc(F)cc2F)c1 | 45* | -3 | -2 | 6 | 4 | 4
Nc1ccc(N2CCN(C(=O)c3ccco3)CC2)cc1 | 60* | / | -13 | 2 | -1 | -35
Cn1cnnc1SCC(=O)N1CCc2ccccc21 | 11 | 3 | 17 | 5 | 2 | 3
CC(C)c1nnc(NC(=O)Cc2ccccc2[N+](=O)[O-])s1 | 22 | -25 | -10 | 2 | 4 | -10
CCN(CC)c1nc2ccccc2c(N)c1-c1ccccc1 | 33 | -2 | -10 | 23* | 29* | -14
O=C(NC1CCCC1)C(c1ccsc1)N(Cc1ccco1)C(=O)Cc1cccs1 (centres undefined) | 3 | -1 | -35 | 38* | 62* | -32
CCOC(=O)CNC(=O)N1CCCC(C(=O)c2cccc(Cl)c2)C1 (centres undefined) | / | -4 | -1 | / | 3 | -8
O=C1NC(c2ccccc2OC(F)F)Oc2ccccc21 (centres undefined) | / | 9 | 46* | / | -6 | 56*
CCC(NC(=O)c1ccc([N+](=O)[O-])cc1[N+](=O)[O-])c1ccccc1 (centres undefined) | 5 | 3 | -9 | 1 | 0 | -11
Cc1cc(C)c(-n2c(SCCS(=O)(=O)c3ccc(F)cc3)n[nH]c2=O)c(C)c1 | / | 9 | 12 | / | / | 11
C=CCN1C(=O)/C(=C2/Sc3ccc(OC)cc3N2C)SC1=Nc1cccc(O)c1 | / | -16 | 1 | / | 8 | -16
COc1cccc(-c2ccc(SCC(=O)N3CCc4ccccc43)nn2)c1 | 10 | 0 | -1 | 7 | 3 | 1
COc1ccc([C@H](C)NC[C@H](O)c2ccc(O)c(NC=O)c2)cc1 | / | 17 | 59* | / | -9 | 79*
COc1ccc(-n2c(N)c(C(=O)NCc3ccco3)sc2=S)cc1 | 4 | -2 | 14 | -1 | 0 | -21
O=C(/C=C/c1cccs1)N1CCN(c2ccc(O)cc2)CC1 | / | 41* | -11 | / | 7 | -8
Cn1c(=O)c2c(nc(CN3CCN(c4cccc(Cl)c4)CC3)n2CCc2ccccc2)n(C)c1=O | / | 7 | -56 | 17* | 18 | -20
COC(=O)c1cccnc1Oc1ccccc1 | / | 6 | 5 | / | / | -9
CCc1cccc(NC(=O)Cn2cc(C=O)c3ccccc32)c1 | / | 32 | -1 | / | 4 | 7
O=C(NCC1CCCO1)C(c1cccs1)N(C(=O)c1ccc(-c2ccccc2)[nH]1)C1CCCC1 (centres undefined) | 51* | / | -10 | 6 | 8 | 0
Cn1cccc1/C=C1\SC(=S)N(NC(=O)c2ccccc2)C1=O | 27* | -51 | -22 | 4 | 7 | -11
COc1ccc(C(=O)Nc2nc(C)c3cc4c(cc3n2)OCO4)cc1 | / | 2 | -15 | 1 | 12 | -9
CCc1cccc(CC)c1NC(=O)COC(=O)C1(c2ccc(Cl)cc2)CCCC1 | 5 | 6 | -26 | 19* | 40* | 6
COc1ccc(NC(=O)c2cc(-c3cccnc3)nc3c(C)c(C)ccc23)c(OC)c1 | 5 | -7 | 0 | 3 | 6 | 6
SMILES | Measles CPE | Rad51 HR inh | NPY1 pot ag | NPY-Y2 antag | NPY Y1 blocker | NPY2 pot ag
COc1cc(C(C)=O)ccc1Oc1ncnc2c1cnn2-c1ccc(F)cc1 | 8 | 3 | 6 | 3 | 2 | -2
Cc1ccc(N2C(=O)CC3(CC4C=CC3C4)C2=O)cc1 (centres undefined) | 53* | 4 | -1 | -1 | 0 | -5
O=[N+]([O-])c1cc(/C=N/n2c(-c3cccnc3)n[nH]c2=S)ccc1Cl | 29* | -35 | -8 | 1 | 13 | 6
CCC(=O)N(CCC(c1ccccc1)c1ccco1)Cc1cccs1 (centres undefined) | 35 | -4 | -12 | 22* | 27* | -5
CCC(c1nnnn1Cc1ccco1)N1CCN(c2cc(Cl)ccc2C)CC1 (centres undefined) | 4 | / | -28 | 28* | 27* | -12
CCCNC(=O)[C@H](Cc1c[nH]c2ccccc12)NC(=O)c1ccccc1Cl | 32* | -1 | 4 | 2 | 0 | 3
Cc1ccc(NC(=O)c2ccccc2)cc1 | 5 | 6 | 28 | 4 | 8 | 7
CCN(c1ccccc1)S(=O)(=O)c1ccc(OCC(=O)Nc2cc(C)on2)cc1 | 6 | 9 | 15 | 3 | 2 | -2
C/C(=N\NC(=S)NCCc1ccccc1)c1ccc(Cl)cc1 | 5 | 4 | -39 | 16 | 5 | -27
C=CCc1ccccc1OCC(O)CN1CCN(c2ccccc2F)CC1 (centres undefined) | 6 | / | 95* | 5 | -12 | 87*
COc1ccccc1CNc1nc2ccccc2n1CCN1CCCCC1 | 3 | -35 | -38 | 21* | 23* | -8
O=C(CSc1nc2ccccc2o1)Nc1ccc(N2CCOCC2)cc1 | 3 | 3 | -4 | 3 | 6 | 1
Cn1cnc([N+](=O)[O-])c1SCCO | / | -4 | -4 | / | / | 8
CS(=O)(=O)N1CCCC(C(=O)NCc2ccccc2Cl)C1 (centres undefined) | 42* | -9 | -15 | 3 | -4 | -12
c1ccc(-c2cn(-c3ccccc3)c3[n+]2CCS3)cc1 | / | 6 | 11 | / | -1 | -11
CCN(CC(=O)Nc1cccc(OC)c1)c1ncnc2sc(C)c(C)c12 | 10 | 1 | 21 | 9 | 5 | 5
COc1ccc(CNc2nc(-c3cccnc3)nn2S(C)(=O)=O)cc1 | / | / | -2 | / | 4 | -12
O=C(O)c1cccnc1Br | / | 5 | 5 | / | 3 | 2
CCOC(=O)c1ccc(-n2c(N)c(C(=O)NCc3ccco3)sc2=S)cc1 | 51* | -5 | 24 | 0 | -1 | -20
Nc1nn(-c2ccccc2)nc1C(=O)OCc1ccccc1 | / | 11 | -32 | / | / | -22
CC[n+]1c(-c2ccc(C)cc2)csc1Nc1c(C)n(C)n(-c2ccccc2)c1=O | 30* | -8 | 21 | 1 | -4 | 4
Cc1ccc(N(CC(=O)NCC2CCCO2)C(=O)Cn2nnc(-c3cccs3)n2)cc1 (centres undefined) | / | 5 | 8 | / | -1 | 8
Cc1cccc(N/C(N)=N/c2nc(C)c(Cc3ccccc3)c(=O)[nH]2)c1 | / | 6 | -5 | / | 3 | -4
